The source made the active and inactive calls. The rule behind the calls is not given here.
Assays:
Rattus norvegicus [1] = organism: Rattus norvegicus; experiment: Reduction in accumulated dopa is indicated with Motor activity value; assay type: functional
How it was run: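 Rats given reserpine (10 mg/kg ip) 6 h and α-methyl-p-tyrosine methyl ester (250 mg/kg ip) 1 h before testing. Compounds were then given sc in the neck, n = 4, at 1 or 10 mg/kg in saline; controls received saline. Photocell motility meters, one rat per cage, recorded activity for 60 min immediately after dosing, with gross behavior observed.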

Rattus norvegicus [2] = organism: Rattus norvegicus; experiment: Half maximal decrease of dopa accumulation in limbic portion of reserpinized rats; assay type: functional; conditions: Limbic system
How it was run: (§1)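 Reserpinized rats; Dopa accumulation measured after the decarboxylase inhibitor NSD 1015 (100 mg/kg), Dopa determined spectrophotometrically. Compounds in saline, given subcutaneously at four to six dose levels. A dose-response curve was built per compound and brain area (limbic, striatal). ED50 is the dose giving half-maximal decrease of Dopa, estimated graphically. SEM was below 15% of the mean at each point.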

Rattus norvegicus [3] = organism: Rattus norvegicus; experiment: Half maximal decrease of dopa accumulation in striatal brain portion of reserpinized rats; assay type: functional; how it was run: as §1
Rattus norvegicus [4] = organism: Rattus norvegicus; experiment: Half maximal decrease of dopa accumulation in limbic portion of reserpinized rats; I =Inactive; assay type: functional, organism-based; conditions: Limbic system; how it was run: as §1
Rattus norvegicus [5] = organism: Rattus norvegicus; experiment: Half maximal decrease of dopa accumulation in striatal brain portion of reserpinized rats; I =Inactive; assay type: functional, organism-based; how it was run: as §1

Row | Structure (SMILES) | Motor activity (Rattus norvegicus [1]) | ED50 (Rattus norvegicus [2]) [µmol/kg] | ED50 (Rattus norvegicus [3]) [µmol/kg] | ED50 (Rattus norvegicus [4]) | ED50 (Rattus norvegicus [5])
1 | Br.CCCN(CCC)[C@H]1CCc2c(O)cccc2[C@H]1C | 52 Counts hr-1 | 0.67 | 0.8 |  | 
2 | CCCN(CCC)[C@H]1CCc2c(O)cccc2C1(C)C | inactive |  |  | inactive | inactive
3 | Br.CCCN(CCC)[C@H]1CCc2c(O)cccc2[C@@H]1C | 406 Counts hr-1 | 0.66 | 0.725 |  | 

From ChEMBL document CHEMBL1122695, “C1-Methylated 5-hydroxy-2-(dipropylamino)tetralins: central dopamine-receptor stimulating activity” (1984)
